Consider five molecules from paper PMC12257578 (Drug Development Research, 2025).

Data set [1] deals with Leishmania donovani strain 9515 promastigotes. The data set can be described thus: Antipromastigote resazurin assay, L. donovani. Format: cell-based. The note with it: read-out: Antipromastigote activity IC50. In outline:
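L. donovani strain 9515 (MHOM/IN/95/9515) promastigotes were kept at 26°C in supplemented M199 with 10% FBS, pH 7.3–7.4. Log-phase cells were seeded at 1.25 × 10^6 cells/mL with seven two-fold dilutions of test compound. […] After 48 h at 26°C, 0.01% resazurin in PBS was added for 24 h in the dark. IC50 came from absorbance.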

The subject of data set [2] is L. major strain NIH S intramacrophage amastigotes. Description: Intramacrophage antileishmanial assay. Format: cell-based. The note with it: Leishmania major.
A short description of data set [3]: Animal cytotoxicity, CCK-8 assay in MDBK cells. Format: cell-based, bovine. The note with it: bovine. In outline:
(§1)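 MDBK bovine kidney cells at 10 000 cells/mL were exposed to two-fold serial dilutions of test compound for 72 h at 37°C, 5% CO2, humidified. CCK-8 reagent was then added, followed by a further 4 h incubation. Absorbance was read and CC50 derived, reported as mean ± SD of three biological replicates.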
On the technique in general: Formazan colour is commonly taken as a measure of viable cells.

For data set [4], the system named is Trypanosoma brucei brucei GUTat3.1. Description: Antitrypanosomal Cell-TiterGlo assay, T.b. brucei. In kind it is cell-based. The note with it: read-out: Antitrypomastigote activity IC50 ± SD. In outline: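 Blood-stage T. b. brucei GUTat3.1 at 2500 cells/mL was first screened at 0.25 and 25 µg/mL. […] Plates ran 72 h, then CellTiter-Glo was added, shaken 2 min and held 10 min at room temperature for lysis. IC50 came from bioluminescence, mean ± SD of three biological replicates.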

For data set [5], the system named is T. equiperdum strain IVM‐t1. The data set can be described thus: Antitrypanosomal Cell-TiterGlo assay, T. equiperdum. Format: cell-based, Trypanosoma equiperdum. The following applies: read-out: Antitrypomastigote activity IC50 ± SD.
The test system of data set [6] is human colorectal adenocarcinoma (CaCO2) cells. The note with it: ref Tshiluka et al. [2023]; Tshiluka et al. [2025]; cited from earlier work.
In data set [7] the test system is T. congolense strain IL3000. Description: Antitrypanosomal Cell-TiterGlo assay, T. congolense. The following applies: read-out: Antitrypomastigote activity IC50 ± SD. Format: cell-based, Trypanosoma congolense.
Data set [8] concerns Leishmania donovani strain 9515 intramacrophage amastigotes. Description: Intramacrophage antileishmanial assay. Format: cell-based.
Data set [9] has as its system L. major strain NIH S promastigotes. The data set can be described thus: Antipromastigote resazurin assay, L. major. In kind it is cell-based. The note with it: Leishmania major, read-out: Antipromastigote activity IC50. In general terms: The colour change of resazurin is a common sign of viable cells or microbes.
A short description of data set [10]: General cytotoxicity, resazurin assay in Vero cells. The note with it: African green monkey. In kind it is cell-based. An outline of the steps: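 Vero cells at 60,000 cells/mL were pre-incubated 24 h, then treated with a two-fold dilution series starting from 100 μM test compound for 72 h. […] Emetine served as control.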
In data set [11] the test system is T. brucei gambiense strain IL1922. Description: Antitrypanosomal Cell-TiterGlo assay, T.b. gambiense. The following applies: read-out: Antitrypomastigote activity IC50 ± SD; Tbg IL1922, 72 h. In kind it is cell-based, Trypanosoma brucei gambiense.
Data set [12] concerns Madin‐Darby bovine kidney (MDBK) cell line. The data set can be described thus: Animal cytotoxicity, CCK-8 assay in MDBK cells. Format: cell-based. The note with it: read-out: Cytotoxicity CC50 ± SD MDBK, 72 h. In outline: as §1
Setting [13] is: 24 h, read-out: Static anti‐amastigote activity IC50.
[14] abbreviates: 72 h, read-out: Cidal anti‐amastigote activity IC50.

Each structure is given as a SMILES string. Read-outs that look alike come from different tables or passages of the source.

As for `CCC[C@H](NC(=O)CN1C(=O)SC(=Cc2ccc3c(c2)OCO3)C1=O)C(=O)OCC` [Compound 8, Ethyl {2-[5-(benzo[d] [1,3]dioxol-5-ylmethylene)-2,4-dioxothiazolidin-3-yl]acetyl}norvalinate], the IC50 in data set [1] was 85860 ± 390 nM; in data set [2] (setting [13]) it was above 10000 nM; in data set [2] (setting [14]), above 10000 nM; in data set [4] (Trypanosoma brucei, 72 h) it was above 58000 nM; in data set [5] (Trypanosoma equiperdum, 72 h), above 58000 nM; in data set [7] (Trypanosoma congolense, 72 h) it was above 58000 nM. The IC50 in data set [8] (setting [13]) was above 10000 nM; in data set [8] (setting [14]) it was above 10000 nM; in data set [9] it was above 100000 nM. Moreover, the CC50 at 72 h in data set [3] was determined as 97100 ± 9300 nM. For the same molecule, the “Toxicity on CaCO2 (Caco‐2) cells in words” value in data set [6] is “reduced cell viability”.

Regarding `Cc1ccc(C(=O)Nc2ccc(S(=O)(=O)O)c3cc(S(=O)(=O)O)cc(S(=O)(=O)O)c23)cc1NC(=O)c1cccc(NC(=O)Nc2cccc(C(=O)Nc3cc(C(=O)Nc4ccc(S(=O)(=O)O)c5cc(S(=O)(=O)O)cc(S(=O)(=O)O)c45)ccc3C)c2)c1` [Suramin, suramin], the CC50 at 72 h in [3] was above 70000 nM. The IC50 in data set [4] (Trypanosoma brucei, 72 h) was 70 ± 20 nM.

Regarding `CC[C@H]1CN2CCc3cc(OC)c(OC)cc3[C@@H]2C[C@@H]1C[C@H]1NCCc2cc(OC)c(OC)cc21` [Em, Emetine], in data set [10], the CC50 at 72 h was found to be 80 ± 9 nM.

For the molecule `C[C@@H]1[C@H](O)[C@@H](C)/C=C/C=C/C=C/C=C/C=C/C=C/C=C/[C@H](O[C@@H]2O[C@H](C)[C@@H](O)[C@H](N)[C@@H]2O)C[C@@H]2O[C@](O)(C[C@@H](O)C[C@@H](O)[C@H](O)CC[C@@H](O)C[C@@H](O)CC(=O)O[C@H]1C)C[C@H](O)[C@H]2C(=O)O` [AMB, Amphotericin B], the IC50 in data set [1] came to 20 ± 9 nM; in [8] (setting [13]), 50 nM.

As to `N=C(N)c1ccc(N=NNc2ccc(C(=N)N)cc2)cc1` [Diminazene aceturate, diminazene aceturate], the IC50 in [11] is 11 nM; in data set [4] (Tbb GuTat3.1, 72 h), 68 nM; in data set [5] (Teq IVM‐t1, 72 h), 22 ± 2 nM; in [7] (Tc IL3000, 72 h) it was 90 nM. Moreover, the CC50 in data set [12] was above 355000 nM.

Broadly, the IC50 is the concentration at which inhibition is half-maximal. In general, CC50 refers to the concentration at which the toxic effect on the cells reaches its halfway point.
